In ChEMBL document CHEMBL2346523, “Synthesis and in vitro and in vivo characterization of highly β1-selective β-adrenoceptor partial agonists” (J Med Chem, 2013):
Calls of active or inactive are those of the source. No cut-off for these calls is given here.

Key:
[1] = target: T1, Beta-2 adrenergic receptor (Homo sapiens, UniProt P07550); experiment: Displacement of [3H]-CGP12177 from human beta2 adrenoceptor expressed in CHOK1 cells after 2 hrs by scintillation counting analysis; format: cell-based; conditions: for inhibition: CHO-K1
[2] = system: Rattus norvegicus; experiment: Agonist activity at beta2 adrenoceptor in conscious free moving Sprague-Dawley rat model assessed as effect on hindquarters response at 2 mg/kg, iv administered as bolus dose followed by 1 mg/kg/hr, iv administered as 90 mins infusion measured for 0.5 hrs to 25 hrs; format: functional, organism-based
Method in brief: (§1)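 Conscious, unrestrained adult male Sprague–Dawley rats (300–350 g) with an implanted Doppler probe, an aortic catheter for blood pressure and heart rate, and a jugular catheter for dosing; studied 24 h after catheterisation. Atropine methyl nitrate 1 mg/kg/h was infused throughout. Isoprenaline 3 min infusions (12, 40, 120 ng/kg/min) were given before and from 30 min after saline or HCl salt iv bolus plus infusion. Response = third-minute value minus pre-infusion steady state; hindquarters conductance derived from BP and Doppler shift; n = 4.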

[3] = target: T2, Beta-3 adrenergic receptor (Homo sapiens, UniProt P13945); experiment: Agonist activity at human beta3 adrenoceptor expressed in CHOK1 cells assessed as induction of [3H]cAMP accumulation at 10 uM after 5 hrs relative to isoprenaline; format: functional, cell-based; conditions: CHO-K1
Method in brief: (§2)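 CHO-K1 cells stably expressing human β3 (790 fmol/mg protein) were grown to confluence and prelabelled 2 h with 2 μCi/mL 3H-adenine. Cells then had 15 min in 1 mM IBMX, followed by ligand for 5 h. The reaction was stopped with HCl, and 3H-cAMP was isolated on Dowex/alumina columns. Responses are % of 10 μM isoprenaline. Mean ± SEM of separate experiments.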
Target sequence in this assay (P13945 whole entry, looked up): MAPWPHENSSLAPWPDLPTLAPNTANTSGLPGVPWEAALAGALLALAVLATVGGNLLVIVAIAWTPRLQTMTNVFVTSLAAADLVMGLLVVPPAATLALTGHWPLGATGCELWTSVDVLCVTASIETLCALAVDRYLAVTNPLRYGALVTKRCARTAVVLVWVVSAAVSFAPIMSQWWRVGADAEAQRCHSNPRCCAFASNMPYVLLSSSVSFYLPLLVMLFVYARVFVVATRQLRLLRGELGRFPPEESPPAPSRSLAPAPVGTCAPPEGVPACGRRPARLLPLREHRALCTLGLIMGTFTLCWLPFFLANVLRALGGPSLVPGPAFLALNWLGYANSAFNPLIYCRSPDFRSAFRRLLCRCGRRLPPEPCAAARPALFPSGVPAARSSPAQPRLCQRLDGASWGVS

[4] = system: Rattus norvegicus; experiment: Partial agonist activity at beta1 adrenoceptor in conscious free moving Sprague-Dawley rat model assessed as inhibition of heart rate responses at 2 mg/kg, iv administered as bolus followed by 1 mg/kg/hr, iv administered as 90 mins infusion measured for 0.5 hrs to 25 hrs relative to 40 to 120 ng/kg of isoprenaline; format: functional, organism-based; method in brief: as §1
[5] = system: CHO-K1; experiment: Selectivity ratio of Kd for human beta1 adrenoceptor expressed in CHOK1 cells by radioligand displacement assay to Kd for human beta2 adrenoceptor expressed in CHOK1 cells by radioligand displacement assay; format: cell-based
Method in brief: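 Whole-cell 3H-CGP 12177 binding (0.73 nM) in confluent CHO-K1 cells expressing human β1 or β2, 2 h at 37 °C. Cells were washed with cold PBS and counted by scintillation. Nonspecific binding was defined with 10 μM propranolol. IC50 came from a one-site fit, converted to KD; […] KD ratio. Triplicate points.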

[6] = target: T2, Beta-3 adrenergic receptor; experiment: Agonist activity at human beta3 adrenoceptor expressed in CHOK1 cells assessed as induction of [3H]cAMP accumulation at 100 uM after 5 hrs relative to isoprenaline; format: functional, cell-based; conditions: CHO-K1; method in brief: as §2
Target sequence in this assay (P13945 whole entry, looked up): as above

[7] = target: T2, Beta-3 adrenergic receptor; experiment: Antagonist activity at human beta3 adrenoceptor expressed in CHOK1 cells assessed as inhibition of cimaterol-induced [3H]cAMP accumulation incubated for 15 mins prior to cimaterol induction measured after 5 hrs; format: functional, cell-based, CHO-K1
Method in brief: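 3H-cAMP accumulation in CHO-K1 cells stably expressing human β1, β2 or β3 adrenoceptors, prelabelled with 3H-adenine. Log KD was taken from the dose ratio shift, or by the Stephenson partial-agonist method when partial agonism was seen. Triplicates, on the same cell passage.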
Target sequence in this assay (P13945 whole entry): as the sequence (P13945 whole entry, looked up) above

[8] = target: T1, Beta-2 adrenergic receptor; experiment: Antagonist activity at human beta2 adrenoceptor expressed in CHOK1 cells assessed as inhibition of cimaterol-induced [3H]cAMP accumulation incubated for 15 mins prior to cimaterol induction measured after 5 hrs; format: functional, cell-based, CHO-K1
Target sequence in this assay (P07550 whole entry, the tested form may be a part): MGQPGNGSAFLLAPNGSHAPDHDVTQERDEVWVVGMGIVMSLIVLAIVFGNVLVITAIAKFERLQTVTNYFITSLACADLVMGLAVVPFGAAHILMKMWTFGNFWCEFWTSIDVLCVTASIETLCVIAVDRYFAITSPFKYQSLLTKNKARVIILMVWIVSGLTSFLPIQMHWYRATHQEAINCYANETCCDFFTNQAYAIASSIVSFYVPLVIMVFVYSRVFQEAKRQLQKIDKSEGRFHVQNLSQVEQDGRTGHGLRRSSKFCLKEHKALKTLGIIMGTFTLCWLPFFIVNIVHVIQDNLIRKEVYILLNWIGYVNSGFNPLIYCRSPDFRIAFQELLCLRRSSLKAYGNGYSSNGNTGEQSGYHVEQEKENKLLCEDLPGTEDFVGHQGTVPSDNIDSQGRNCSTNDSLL

[9] = target: T3, Beta-1 adrenergic receptor (Homo sapiens, UniProt P08588); experiment: Displacement of [3H]-CGP12177 from human beta1 adrenoceptor expressed in CHOK1 cells after 2 hrs by scintillation counting analysis; format: cell-based, CHO-K1
T3 sequence (P08588 whole entry): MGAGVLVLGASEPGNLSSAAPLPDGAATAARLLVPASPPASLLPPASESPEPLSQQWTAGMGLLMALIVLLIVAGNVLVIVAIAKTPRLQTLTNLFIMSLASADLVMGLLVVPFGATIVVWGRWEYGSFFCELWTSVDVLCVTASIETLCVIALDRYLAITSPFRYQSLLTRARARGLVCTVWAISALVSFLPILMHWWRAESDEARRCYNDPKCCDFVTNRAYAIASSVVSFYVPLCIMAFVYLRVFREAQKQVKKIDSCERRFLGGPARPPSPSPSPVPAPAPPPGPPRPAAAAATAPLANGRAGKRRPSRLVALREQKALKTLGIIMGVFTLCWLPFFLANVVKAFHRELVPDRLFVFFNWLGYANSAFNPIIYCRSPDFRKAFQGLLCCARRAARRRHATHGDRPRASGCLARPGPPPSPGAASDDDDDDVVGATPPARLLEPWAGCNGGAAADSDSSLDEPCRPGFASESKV

[10] = target: T3, Beta-1 adrenergic receptor; experiment: Antagonist activity at human beta1 adrenoceptor expressed in CHOK1 cells assessed as inhibition of cimaterol-induced [3H]cAMP accumulation incubated for 15 mins prior to cimaterol induction measured after 5 hrs; format: functional, cell-based, CHO-K1
[11] = target: T3, Beta-1 adrenergic receptor; experiment: Partial agonist activity at human beta1 adrenoceptor expressed in CHOK1 cells assessed as induction of [3H]cAMP accumulation after 5 hrs; format: functional, cell-based, CHO-K1
[12] = system: Rattus norvegicus; experiment: Partial agonist activity at beta1 adrenoceptor in conscious free moving Sprague-Dawley rat model assessed as increase in heart rate at 2 mg/kg, iv bolus followed by 1 mg/kg/hr, iv infusion for 90 mins measured for 0.5 hrs to 25 hrs relative to 120 ng/kg of isoprenaline; format: functional; method in brief: as §1
[13] = target: T2, Beta-3 adrenergic receptor; experiment: Agonist activity at human beta3 adrenoceptor expressed in CHOK1 cells assessed as induction of [3H]cAMP accumulation after 5 hrs relative to isoprenaline; format: functional, cell-based; conditions: CHO-K1
Target sequence in this assay (P13945 whole entry, looked up): as the sequence (P13945 whole entry, looked up) above

**Q.** Which inhibition [1] does the source give for `O=C(NCCNCC(O)COc1ccc(OCCOCC2CC2)cc1)Nc1ccc(O)cc1` (centres undefined) [listing 1 of 2 here] here?
**A.** inactive

**Q.** What about the Activity [2] of the same molecule?
**A.** inactive

**Q.** And the Activity [3]?
**A.** 12.5%

**Q.** What about the inhibition [4] of the same molecule?
**A.** Active

**Q.** `O=C(NCCNCC(O)COc1ccc(OCCOC2CCCC2)cc1)Nc1ccccc1Br` (centres undefined) was tested. Which Selectivity ratio [5] did it give?
**A.** 10

**Q.** With `O=C(NCCNCC(O)COc1ccc(OCCOC2CCCC2)cc1)Nc1ccc(F)cc1` (centres undefined) as the molecule, how does the Selectivity ratio [5] read?
**A.** 60

**Q.** How did the Activity [6] turn out when `O=C(NCCNCC(O)COc1ccc(O)cc1)N1CCOCC1` (centres undefined) was run?
**A.** 38.3%

**Q.** `O=C(NCCNCC(O)COc1ccc(OCCOCC2CC2)cc1)Nc1ccc(O)cc1` (centres undefined) [listing 2 of 2 here] was tested. Which Kd ([7]; read-out: Kd) did it give?
**A.** > 10000 nM

**Q.** And the Kd ([8]; read-out: pKd (converted))?
**A.** 7080 nM

**Q.** And the Kd [9]?
**A.** 32.4 nM

**Q.** And the Kd [10]?
**A.** 17.8 nM

**Q.** What about the EC50 [11] of the same molecule?
**A.** 9.77 nM

**Q.** How did the Kd ([7]; read-out: pKd (converted)) turn out when `O=C(NCCNCC(O)COc1ccc(OCCOC2CCCC2)cc1)Nc1cccc(Cl)c1` (centres undefined) was run?
**A.** 6030 nM

**Q.** And the Kd ([8]; read-out: pKd (converted))?
**A.** 794 nM

**Q.** And the Kd [9]?
**A.** 6.17 nM

**Q.** What about the Kd [1] of the same molecule?
**A.** 2040 nM

**Q.** What about the Selectivity ratio [5] of the same molecule?
**A.** 331

**Q.** What about the Activity [3] of the same molecule?
**A.** 2%

**Q.** What about the Kd [10] of the same molecule?
**A.** 1.48 nM

**Q.** What about the EC50 [11] of the same molecule?
**A.** 3.02 nM

**Q.** For `COc1ccccc1NC(=O)NCCNCC(O)COc1ccc(OCCOC2CCCC2)cc1` (centres undefined), which Selectivity ratio [5] is on record?
**A.** 12

**Q.** With `O=C(NCCNCC(O)COc1ccc(OCCOC2CCCC2)cc1)Nc1ccccc1F` (centres undefined) as the molecule, how does the Selectivity ratio [5] read?
**A.** 76

**Q.** What does the source list for `CCOCCOc1ccc(OCC(O)CNCCNC(=O)Nc2ccc(O)cc2)cc1` (centres undefined)?
**A.** Kd ([7]; read-out: Kd): > 10000 nM; Kd ([8]; read-out: Kd): > 10000 nM; Kd [9]: 91.2 nM; inhibition [1]: inactive; Activity [3]: 1.3%; Kd [10]: 26.9 nM; EC50 [11]: 22.9 nM

**Q.** With `O=C(NCCNCC(O)COc1ccc(OCCOC2CCCC2)cc1)Nc1ccccc1C(F)(F)F` (centres undefined) as the molecule, how does the Selectivity ratio [5] read?
**A.** 13

**Q.** `Cc1cccc(NC(=O)NCCNCC(O)COc2ccc(OCCOC3CCCC3)cc2)c1` (centres undefined) was tested. Which Selectivity ratio [5] did it give?
**A.** 96

**Q.** Which Activity [12] does the source give for `Cl.O=C(NCCNCC(O)COc1ccc(OCCOCC2CC2)cc1)Nc1ccc(O)cc1` (centres undefined) here?
**A.** 44%

**Q.** How did the Selectivity ratio [5] turn out when `O=C(NCCNCC(O)COc1ccc(OCCOC2CCCC2)cc1)Nc1ccc(Cl)cc1` (centres undefined) was run?
**A.** 110

**Q.** For `CC(C)NCC(O)c1ccc(N)c(C#N)c1` (centres undefined), which Activity [13] is on record?
**A.** 89.6%

**Q.** How did the Activity [3] turn out when `N#Cc1ccccc1OCC(O)CNCCNC(=O)Nc1ccccc1` (centres undefined) was run?
**A.** 11.7%

**Q.** What does the source list for `N#Cc1cc(OCCOCC2CC2)ccc1OCC(O)CNCCNC(=O)Nc1ccc(O)cc1` (centres undefined) [LK-204545]?
**A.** Kd ([7]; read-out: Kd): > 10000 nM; Kd ([8]; read-out: pKd (converted)): 2880 nM; Kd [1]: 5130 nM; Activity [3]: 8.6%

**Q.** `COc1cccc(NC(=O)NCCNCC(O)COc2ccc(OCCOC3CCCC3)cc2)c1` (centres undefined) was tested. Which Selectivity ratio [5] did it give?
**A.** 51

**Q.** Which Selectivity ratio [5] does the source give for `COc1ccc(NC(=O)NCCNCC(O)COc2ccc(OCCOC3CCCC3)cc2)cc1` (centres undefined) here?
**A.** 87

**Q.** With `O=C(NCCNCC(O)COc1ccc(OCCOC2CCCC2)cc1)Nc1cccc(F)c1` (centres undefined) as the molecule, how does the Selectivity ratio [5] read?
**A.** 43

**Q.** Which results are given for `O=C(NCCNCC(O)COc1ccc(OCCOCCc2ccc(F)cc2)cc1)Nc1ccc(O)cc1` (centres undefined)?
**A.** Kd ([7]; read-out: pKd (converted)): 2630 nM; Kd ([8]; read-out: pKd (converted)): 891 nM; Kd [1]: 1230 nM; Selectivity ratio [5]: 389; Activity [3]: 7.9%; Kd [10]: 1 nM; EC50 [11]: 2.29 nM

**Q.** Which Selectivity ratio [5] does the source give for `O=C(NCCNCC(O)COc1ccc(OCCOC2CCCC2)cc1)Nc1ccc(Br)cc1` (centres undefined) here?
**A.** 81

**Q.** `O=C(NCCNCC(O)COc1ccc(OCCOC2CCCC2)cc1)Nc1ccc(C(F)(F)F)cc1` (centres undefined) was tested. Which Selectivity ratio [5] did it give?
**A.** 87

**Q.** For `O=C(NCCNCC(O)COc1ccc(OCCOC2CCCC2)cc1)Nc1ccc(O)cc1` (centres undefined), which Kd ([7]; read-out: Kd) is on record?
**A.** > 10000 nM

**Q.** What about the Kd ([8]; read-out: pKd (converted)) of the same molecule?
**A.** 1450 nM

**Q.** What about the Kd [9] of the same molecule?
**A.** 7.41 nM

**Q.** And the Selectivity ratio [5]?
**A.** 478

**Q.** And the Activity [3]?
**A.** 4%

**Q.** And the Kd [10]?
**A.** 2.82 nM

**Q.** And the EC50 [11]?
**A.** 3.63 nM

**Q.** `O=C(NCCNCC(O)COc1ccc(OCCOC2CCCC2)cc1)Nc1ccccc1` (centres undefined) was tested. Which Kd ([7]; read-out: Kd) did it give?
**A.** > 10000 nM

**Q.** What about the Kd ([8]; read-out: pKd (converted)) of the same molecule?
**A.** 1200 nM

**Q.** What about the Kd [9] of the same molecule?
**A.** 12.3 nM

**Q.** What about the Kd [1] of the same molecule?
**A.** 2630 nM

**Q.** What about the Selectivity ratio [5] of the same molecule?
**A.** 213

**Q.** And the Activity [3]?
**A.** 4%

**Q.** And the Kd [10]?
**A.** 3.47 nM

**Q.** What about the EC50 [11] of the same molecule?
**A.** 4.47 nM

**Q.** How did the Selectivity ratio [5] turn out when `Cc1ccccc1NC(=O)NCCNCC(O)COc1ccc(OCCOC2CCCC2)cc1` (centres undefined) was run?
**A.** 11

**Q.** Which Selectivity ratio [5] does the source give for `O=C(NCCNCC(O)COc1ccc(OCCOC2CCCC2)cc1)Nc1cccc(C(F)(F)F)c1` (centres undefined) here?
**A.** 81

**Q.** `O=C(NCCNCC(O)COc1ccc(OCCOC2CCCC2)cc1)Nc1cccc(O)c1` (centres undefined) was tested. Which Selectivity ratio [5] did it give?
**A.** 110
